Laboratory results as given in ChEMBL document CHEMBL1134475, “3-(4-Fluoropiperidin-3-yl)-2-phenylindoles as high affinity, selective, and orally bioavailable h5-HT(2A) receptor antagonists” (J Med Chem, 2001).

Legend:
[1] = molecular target: 5-hydroxytryptamine receptor 2A (Homo sapiens, UniProt P28223); assay: Ability to displace [3H]ketanserin binding to human 5-hydroxytryptamine 2A receptor stably expressed in CHO cells; assay type: cell-based
In short: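 Membranes from CHO cells stably expressing human 5-HT2A, homogenized in 50 mM Tris-HCl pH 7.5, at 2 mg wet weight/mL. Ki from nonlinear least-squares regression, geometric mean of at least three determinations.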

[2] = molecular target: T1, 5-hydroxytryptamine receptor 2C (Homo sapiens, UniProt P28335); assay: Ability to displace [3H]mesulergine binding to human 5-hydroxytryptamine 2C receptor stably expressed in CHO cells; assay type: cell-based
T1 sequence (P28335 whole entry): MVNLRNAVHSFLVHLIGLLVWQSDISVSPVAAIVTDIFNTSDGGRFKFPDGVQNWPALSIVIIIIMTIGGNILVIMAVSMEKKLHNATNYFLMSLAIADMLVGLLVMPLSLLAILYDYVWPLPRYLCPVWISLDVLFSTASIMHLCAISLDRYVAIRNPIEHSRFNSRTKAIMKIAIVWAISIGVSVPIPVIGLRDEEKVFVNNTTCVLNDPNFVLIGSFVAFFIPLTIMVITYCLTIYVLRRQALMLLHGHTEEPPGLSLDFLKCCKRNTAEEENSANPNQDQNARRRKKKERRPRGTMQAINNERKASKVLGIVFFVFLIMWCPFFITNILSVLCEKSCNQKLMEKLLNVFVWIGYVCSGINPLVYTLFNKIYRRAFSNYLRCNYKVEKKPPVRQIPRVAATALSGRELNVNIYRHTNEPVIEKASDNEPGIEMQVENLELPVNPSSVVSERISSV

[3] = Area under the concentration-time curve for 0-4 hr after 2 mg/kg po in rat; assay type: ADME, organism-based; design: time < 4 hr, dose 2 mg/kg, route oral; conditions: in vivo
In short: (§1)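 Male Sprague-Dawley rats (~300 g) gavaged at 2 mg/kg (5 mL/kg of 0.5% methocel A4C suspension), five rats; one rat culled per time point up to 4 h for blood. Samples get internal standard and are extracted into ethyl acetate, then LC-MS single ion recording.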

[4] = Bioavailability in rat (dose 0.5-2 mg/kg i.v. and p.o.); assay type: ADME, organism-based; conditions: in vivo, po
In short: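 Male Sprague-Dawley rats (~300 g), jugular-cannulated, three per route. Dosing by i.v. tail-vein bolus and oral gavage, each in a suitable vehicle. Serial jugular blood samples taken; plasma extracted with ethyl acetate against an internal standard. Analysis by LC-MS with single ion recording. F from model-independent parameters.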

[5] = Terminal half-life following iv dosing in rat; assay type: ADME, organism-based; conditions: in vivo
[6] = Maximum blood concentration after oral dosing at 2 mg/kg in rat; assay type: ADME, organism-based; design: dose 2 mg/kg, route oral; in short: as §1
[7] = molecular target: T2, Adrenergic receptor alpha-1 (Rattus norvegicus, UniProt P15823+P23944+P43140); assay: Ability to displace [3H]-prazosin binding to rat cortical membranes expressing Alpha-1 adrenergic receptors
T2 sequence (P15823 whole entry): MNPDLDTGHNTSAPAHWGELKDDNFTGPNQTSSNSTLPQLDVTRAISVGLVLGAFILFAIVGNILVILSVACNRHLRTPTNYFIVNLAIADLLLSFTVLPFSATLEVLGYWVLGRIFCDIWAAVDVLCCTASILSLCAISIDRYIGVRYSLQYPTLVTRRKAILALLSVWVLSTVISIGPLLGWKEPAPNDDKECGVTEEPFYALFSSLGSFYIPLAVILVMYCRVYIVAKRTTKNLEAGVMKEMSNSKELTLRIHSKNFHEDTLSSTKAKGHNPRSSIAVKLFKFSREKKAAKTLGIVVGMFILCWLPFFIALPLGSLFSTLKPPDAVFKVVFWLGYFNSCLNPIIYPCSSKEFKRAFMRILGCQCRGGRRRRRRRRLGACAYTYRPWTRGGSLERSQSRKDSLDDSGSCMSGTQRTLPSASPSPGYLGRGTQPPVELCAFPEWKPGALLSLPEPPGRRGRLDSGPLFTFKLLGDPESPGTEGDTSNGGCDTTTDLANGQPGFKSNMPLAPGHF
T2 sequence (P23944 whole entry): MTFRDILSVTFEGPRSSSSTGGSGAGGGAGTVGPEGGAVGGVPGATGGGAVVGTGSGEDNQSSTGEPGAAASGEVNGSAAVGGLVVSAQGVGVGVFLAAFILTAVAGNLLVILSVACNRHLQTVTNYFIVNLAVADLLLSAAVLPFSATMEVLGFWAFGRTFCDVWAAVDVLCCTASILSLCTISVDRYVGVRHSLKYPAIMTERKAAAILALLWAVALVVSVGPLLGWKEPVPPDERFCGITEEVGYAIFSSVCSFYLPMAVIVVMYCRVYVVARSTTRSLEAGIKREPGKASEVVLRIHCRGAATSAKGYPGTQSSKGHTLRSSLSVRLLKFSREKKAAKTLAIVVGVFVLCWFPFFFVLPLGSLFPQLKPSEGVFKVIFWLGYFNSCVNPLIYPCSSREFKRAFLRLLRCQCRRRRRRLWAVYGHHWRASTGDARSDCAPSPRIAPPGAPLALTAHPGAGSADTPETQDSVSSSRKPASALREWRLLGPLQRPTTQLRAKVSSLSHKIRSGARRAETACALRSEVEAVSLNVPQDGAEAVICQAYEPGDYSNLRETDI
T2 sequence (P43140 whole entry): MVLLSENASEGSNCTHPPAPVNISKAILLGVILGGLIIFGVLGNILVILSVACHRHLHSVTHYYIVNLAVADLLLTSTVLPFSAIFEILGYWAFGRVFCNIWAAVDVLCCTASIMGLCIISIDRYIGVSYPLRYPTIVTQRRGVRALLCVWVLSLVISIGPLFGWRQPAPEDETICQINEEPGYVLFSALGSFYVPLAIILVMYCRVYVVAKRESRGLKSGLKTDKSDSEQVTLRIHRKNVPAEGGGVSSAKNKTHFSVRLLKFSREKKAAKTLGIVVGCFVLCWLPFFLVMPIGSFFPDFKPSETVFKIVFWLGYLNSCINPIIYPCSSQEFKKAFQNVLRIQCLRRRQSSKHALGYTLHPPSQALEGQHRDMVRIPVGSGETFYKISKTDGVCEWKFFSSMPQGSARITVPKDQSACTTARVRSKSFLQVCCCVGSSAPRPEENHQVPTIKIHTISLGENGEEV

D(2) dopamine receptor = D(2) dopamine receptor (Homo sapiens, UniProt P14416); assay: Ability to displace [3H]spiperone binding to CHO cells stably expressing dopamine receptor D2; assay type: cell-based
[8] = molecular target: Voltage-gated inwardly rectifying potassium channel KCNH2 (Homo sapiens, UniProt Q12809); assay: Displacement of [3H]dofetilide from HEK cells expressing hERG voltage dependent IKr potassium channel Kv11.1
[9] = Bioavailability in dog (dose 0.5-2 mg/kg i.v. and p.o.); assay type: ADME, organism-based, Canis lupus familiaris; conditions: in vivo, po
In short: (§2)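 Female Beagle dogs (10-12 kg), three per route; i.v. cephalic-vein bolus (1 mL/kg PEG 300/water) and oral gavage (5 mL/kg of 0.5% methocel A4C suspension), 0.5-2 mg/kg. Serial blood to 24 h; plasma extracted with ethyl acetate, LC-MS. Model-independent bioavailability and terminal half-life after i.v. dosing.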

[10] = Terminal half-life following iv dosing in dog; assay type: ADME, organism-based, Canis lupus familiaris; conditions: in vivo; in short: as §2
[11] = Terminal half-life following iv dosing in dog, measured over 48 hr; assay type: ADME, organism-based, Canis lupus familiaris; conditions: in vivo
[12] = Terminal half-life following iv dosing in rat, measured over 48 hr; assay type: ADME, organism-based; conditions: in vivo

Sequence of Voltage-gated inwardly rectifying potassium channel KCNH2 (Q12809 whole entry): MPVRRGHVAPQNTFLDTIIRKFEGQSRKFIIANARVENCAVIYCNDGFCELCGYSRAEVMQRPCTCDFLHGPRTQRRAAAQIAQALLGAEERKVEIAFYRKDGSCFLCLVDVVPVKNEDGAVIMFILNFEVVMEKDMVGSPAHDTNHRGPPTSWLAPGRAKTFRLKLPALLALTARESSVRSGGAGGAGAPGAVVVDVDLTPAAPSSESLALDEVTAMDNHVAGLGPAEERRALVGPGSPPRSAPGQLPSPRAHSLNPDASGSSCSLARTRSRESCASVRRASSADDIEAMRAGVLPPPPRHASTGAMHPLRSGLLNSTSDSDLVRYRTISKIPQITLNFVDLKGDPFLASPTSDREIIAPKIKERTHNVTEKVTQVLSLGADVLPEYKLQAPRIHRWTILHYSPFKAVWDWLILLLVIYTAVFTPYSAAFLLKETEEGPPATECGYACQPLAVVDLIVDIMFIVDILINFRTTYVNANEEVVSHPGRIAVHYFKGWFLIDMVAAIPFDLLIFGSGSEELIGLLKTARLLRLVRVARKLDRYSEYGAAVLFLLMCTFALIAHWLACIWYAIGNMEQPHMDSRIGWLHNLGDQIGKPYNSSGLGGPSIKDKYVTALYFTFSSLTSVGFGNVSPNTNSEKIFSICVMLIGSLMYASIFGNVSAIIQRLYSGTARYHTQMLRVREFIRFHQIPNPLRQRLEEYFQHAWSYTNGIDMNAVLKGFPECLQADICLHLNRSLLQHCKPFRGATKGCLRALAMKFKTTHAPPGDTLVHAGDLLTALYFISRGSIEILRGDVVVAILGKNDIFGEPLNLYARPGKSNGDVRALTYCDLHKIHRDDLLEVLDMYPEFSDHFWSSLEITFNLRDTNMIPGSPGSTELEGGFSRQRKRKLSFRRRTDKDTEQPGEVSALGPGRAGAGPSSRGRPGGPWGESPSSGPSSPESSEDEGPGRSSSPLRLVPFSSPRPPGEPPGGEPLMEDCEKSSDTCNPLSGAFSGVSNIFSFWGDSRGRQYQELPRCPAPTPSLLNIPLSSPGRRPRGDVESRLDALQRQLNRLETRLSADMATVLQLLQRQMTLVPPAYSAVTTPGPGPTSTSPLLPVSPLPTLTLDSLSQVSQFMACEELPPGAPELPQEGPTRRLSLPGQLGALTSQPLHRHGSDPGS
Sequence of D(2) dopamine receptor (P14416 whole entry): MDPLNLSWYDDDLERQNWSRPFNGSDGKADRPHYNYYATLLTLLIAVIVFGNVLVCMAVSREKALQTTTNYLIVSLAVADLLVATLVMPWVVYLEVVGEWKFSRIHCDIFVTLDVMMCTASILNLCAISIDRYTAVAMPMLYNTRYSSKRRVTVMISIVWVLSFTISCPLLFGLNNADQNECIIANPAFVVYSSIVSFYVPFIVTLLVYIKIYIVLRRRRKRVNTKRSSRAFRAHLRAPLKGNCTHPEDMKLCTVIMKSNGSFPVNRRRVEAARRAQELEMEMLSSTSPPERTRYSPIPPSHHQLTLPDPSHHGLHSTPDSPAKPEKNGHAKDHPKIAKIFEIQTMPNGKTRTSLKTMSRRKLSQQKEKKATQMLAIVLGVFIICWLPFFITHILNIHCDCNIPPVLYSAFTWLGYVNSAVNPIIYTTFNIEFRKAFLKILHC
Sequence of 5-hydroxytryptamine receptor 2A (P28223 whole entry): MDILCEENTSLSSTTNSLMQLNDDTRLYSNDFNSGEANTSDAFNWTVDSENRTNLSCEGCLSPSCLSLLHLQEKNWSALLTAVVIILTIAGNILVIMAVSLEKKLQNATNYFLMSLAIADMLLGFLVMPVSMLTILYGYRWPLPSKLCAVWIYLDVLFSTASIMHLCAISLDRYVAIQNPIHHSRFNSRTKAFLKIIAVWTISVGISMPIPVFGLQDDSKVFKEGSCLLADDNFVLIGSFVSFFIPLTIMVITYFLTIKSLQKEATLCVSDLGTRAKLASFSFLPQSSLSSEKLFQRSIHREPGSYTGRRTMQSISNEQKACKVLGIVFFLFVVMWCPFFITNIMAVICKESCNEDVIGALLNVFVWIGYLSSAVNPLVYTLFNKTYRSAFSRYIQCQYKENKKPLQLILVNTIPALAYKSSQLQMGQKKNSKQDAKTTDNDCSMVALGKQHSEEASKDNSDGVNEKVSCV

SMILES | Ki [1] | Ki [2] | Ki [7] | Ki (D(2) dopamine receptor) | also measured
c1ccc(CCN2[C@@H]3CC[C@H]2CC(c2c(-c4ccccc4)[nH]c4ccccc24)C3)cc1 (stereo not given in full) | 1.2 nM | 400 nM | 250 nM | 1000 nM | AUC(0-t) at 4 h [3]: 126 ng·h/mL; bioavailability [4]: 18%; half-life [5]: 2.3 h; Cmax [6]: 210 ng/mL; Ki [8]: 18 nM
F[C@H]1CCNC[C@@H]1c1c(-c2ccccc2)[nH]c2ccccc12 | 220 nM |  |  | > 1700 nM | 
Fc1ccc2c([C@@H]3CNCC[C@H]3F)c(-c3ccoc3)[nH]c2c1 | 0.54 nM |  | 3.6 nM | > 1600 nM | 
Fc1ccc2c([C@@H]3CNCC[C@H]3F)c[nH]c2c1 | 70 nM |  |  |  | 
O[C@@H]1CCNC[C@H]1c1c(-c2ccccc2)[nH]c2ccccc12 | 3.3 nM |  |  | > 1600 nM | 
c1ccc(-c2[nH]c3ccccc3c2C2CCNCC2)cc1 |  | 400 nM | 2100 nM | > 1600 nM | Ki [8]: 5700 nM
O=C1NCCN1CCN1CCCC(c2c(-c3ccccc3)[nH]c3ccccc23)C1 (stereo not given) | 26 nM | 2500 nM |  | > 1300 nM | AUC(0-t) at 4 h [3]: 217 ng·h/mL; Cmax [6]: 85 ng/mL
Fc1ccc(-c2[nH]c3cc(F)ccc3c2C2CCCNC2)cc1 (stereo not given) | 0.09 nM | 16 nM | 1.1 nM | 28 nM | Ki [8]: 1300 nM
CN1CCN(C)C(c2c(-c3ccccc3)[nH]c3ccccc23)C1 (stereo not given) | 320 nM |  |  | > 1600 nM | 
c1ccc(-c2[nH]c3ccccc3c2C2CNCCO2)cc1 (stereo not given) | 18 nM |  |  | 1600 nM | 
c1ccc(CCN2CCC(c3c(-c4ccccc4)[nH]c4ccccc34)CC2)cc1 | 0.48 nM |  | 25 nM | 350 nM | bioavailability [9]: 4%; half-life [10]: 9.8 h; half-life [5]: 5.3 h
c1ccc(-c2[nH]c3ccccc3c2C2CCCNC2)cc1 (stereo not given) | 0.99 nM | 89 nM | 21 nM | > 1300 nM | AUC(0-t) at 4 h [3]: 47 ng·h/mL; Cmax [6]: 26 ng/mL
CN1CCCCC1c1c(-c2ccccc2)[nH]c2ccccc12 (stereo not given) | 14 nM | 2000 nM | 99 nM | > 1700 nM | 
CN1CCCC(c2c(-c3ccccc3)[nH]c3ccccc23)C1 (stereo not given) | 4.7 nM | 150 nM | 30 nM | 28 nM | Ki [8]: 9600 nM
c1ccc(CCN2CCCC(c3c(-c4ccccc4)[nH]c4ccccc34)C2)cc1 (stereo not given) | 59 nM | 2400 nM |  | 500 nM | 
c1ccc(CN2CCCC(c3c(-c4ccccc4)[nH]c4ccccc34)C2)cc1 (stereo not given) | 20 nM | 2000 nM | 47 nM | 1600 nM | 

SMILES | Ki [1] | Ki [2] | Ki [7] | Ki (D(2) dopamine receptor) | also measured
Fc1ccc2c([C@@H]3CNCC[C@H]3F)c(-c3cccc4ccccc34)[nH]c2c1 | 0.34 nM |  | 8.5 nM | 1400 nM | Ki [8]: 110 nM
F[C@@H]1CCNC[C@H]1c1c(-c2ccccc2)[nH]c2ccc(Cl)cc12 | 10.2 nM |  | 40 nM | > 1600 nM | 
Fc1ccc2c([C@@H]3CNCC[C@H]3F)c(-c3ccc4ccccc4c3)[nH]c2c1 | 0.23 nM |  | 2.1 nM | 500 nM | Ki [8]: 500 nM
Fc1ccc2c([C@@H]3CNCC[C@H]3F)c(-c3ccsc3)[nH]c2c1 | 0.11 nM | 50 nM | 2.8 nM | 1600 nM | Ki [8]: 1500 nM
O=C(Nc1ccccc1)c1[nH]c2cc(F)ccc2c1[C@@H]1CNCC[C@H]1F | 0.09 nM | 48 nM | 3.9 nM | > 1600 nM | AUC(0-t) at 4 h [3]: 8 ng·h/mL; Cmax [6]: 3 ng/mL
F[C@@H]1CCNC[C@H]1c1c(-c2ccccc2)[nH]c2ccccc12 | 0.43 nM | 19 nM | 25 nM | > 1700 nM | bioavailability [9]: 37%; bioavailability [4]: 18%; half-life [10]: 7.4 h; half-life [5]: 1.4 h
Fc1ccc2[nH]c(-c3ccccc3)c([C@@H]3CNCC[C@H]3F)c2c1 | 4 nM | 500 nM | 210 nM | > 1600 nM | Ki [8]: > 7000 nM
F[C@@H]1CCNC[C@H]1c1c(-c2ccccc2)[nH]c2cc(Cl)ccc12 | 2.3 nM |  | 16 nM | > 1600 nM | 
Fc1cccc2c([C@@H]3CNCC[C@H]3F)c(-c3ccccc3)[nH]c12 | 0.46 nM | 132 nM | 27 nM | > 1600 nM | 
Fc1ccc2c([C@@H]3CNCC[C@H]3F)c(-c3ccccc3)[nH]c2c1 |  |  |  |  | half-life [11]: 6.4 h; half-life [12]: 12 h
COC(=O)c1[nH]c2cc(F)ccc2c1[C@@H]1CNCC[C@H]1F | 10.4 nM | > 2000 nM | 7.3 nM | > 1600 nM | 
Fc1ccc2c([C@@H]3CNCC[C@H]3F)c(C3CCCCC3)[nH]c2c1 | 0.25 nM | 5 nM | 21 nM | > 1600 nM | 
Fc1ccc(-c2[nH]c3cc(F)ccc3c2[C@@H]2CNCC[C@H]2F)cc1 | 0.12 nM | 19 nM | 2.9 nM | 900 nM | AUC(0-t) at 4 h [3]: 350 ng·h/mL; Cmax [6]: 149 ng/mL; Ki [8]: 1600 nM
F[C@@H]1CCNC[C@H]1c1c(-c2ccccc2)[nH]c2c(Cl)cccc12 | 0.69 nM | 154 nM | 6.7 nM | > 1600 nM | 
Fc1ccc2c([C@@H]3CNCC[C@H]3F)c(-c3cccnc3)[nH]c2c1 | 0.35 nM | 85 nM | 7.3 nM | > 1600 nM | 
